Data on 167 variants can be found in the RNAGym collection of RNA variant scans (doi:10.1126/science.aae0568).

Sequences and labels used below:
B1: tRNA (parent)
chain: GUUCCGUUGGCGUAAUGGUAACGCGUCUCCCUCCUAAGGAGAAGACUGCGGGUUCGAGUCCCGUACGGAACG

Variants at the floor of the assay were thinned out.

In the series the parent is B1. The experiment in a line: yeast fitness relative to wild type (ratio to wild type); higher = fitter; tRNA-Arg(CCU), competitive growth, 37 C, YPD. An outline of the steps:
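Variants of the tRNA-Arg(CCU) gene were chemically synthesised with a 3% per-site mutation rate across 69 sites and placed at the native genomic locus in Saccharomyces cerevisiae. Six parallel replicates of the pooled strains were competed in YPD at 37°C for 24 hours, and gene amplicons from the start and end populations were read by 100-nucleotide paired-end sequencing. Darwinian fitness relative to wild type was derived from changes in genotype frequencies. Genotypes required ≥ 100 starting reads, and estimates < 0.5 were set to 0.5.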
Consider C11G A14C C33G A45U C62G A65G, for which the yeast fitness was no more than 0.5.
In the case of C11U C30A U47A C62A it was 0.591.
In the case of C4G A15C C46A G67A it was no more than 0.5; in that of C29G G58C A69U, 0.607.
For the variant C29A A40U A45C C49A A57G, the yeast fitness came out at 0.574.
A20G U47G G68U: the yeast fitness was no more than 0.5.
Then U3C A70C, with 0.993.
Then C5A G23A, with 0.753.
As for C4U C33G C34G G51C U54C, the yeast fitness was 0.561.
Then C5A C11A G17C A43U U59A, with no more than 0.5; and A20C C62U A65G, with 0.593; and C22A U28G, with 0.625.
Then A20G U28A A37G C55G, with 0.578; and C11A A65G C66U, with 0.571.
Consider C4U A14C, for which the yeast fitness is 0.749.
Turning to C4G C66U, the yeast fitness amounted to 0.836.
Then G9C G12C U47G G67C, with 0.607.
Then C5G U7A A20C C31G C34U C62A, with no more than 0.5; and U16G G39A A45C G67A, with no more than 0.5.
In the case of U53C U59A it was 0.731; in that of C46U, 0.986.
U3C U13C C24U G52A G56A: the yeast fitness was no more than 0.5.
Turning to G9A G25A, the yeast fitness was determined as 0.978.
In the case of U13C A43U C60G it was 0.546; in that of C5A U32A, 0.784; in that of U35C C49U C66U, 0.681.
Then G6C C11A, with 0.659; and U3A A37C, with 0.796.
Then U3A A37U, with 0.754; and U2A G25C G38C C61U A70G, with no more than 0.5.
With U3G C5U U26A G68A, the yeast fitness is no more than 0.5.
In the case of C22U A43U C49U C55G C61U it was 0.534; in that of C11G U32G A57C C62U C66U, 0.556; in that of U3C U64A, 0.792.
For A21U C31U U54G, the yeast fitness is no more than 0.5.
In the case of C4U G56A C60U it was no more than 0.5.
Then A43U A69C, with 0.986; and U19C G50C, with 0.613.
Turning to G52C A65U, the yeast fitness worked out at 0.614.
Regarding C4G A21C G39C A42U G48C, the yeast fitness was no more than 0.5.
Then U8A U16G, with 0.628; and U8C U13A G51A, with 0.53.
In the case of G50U it was 0.961.
Then G25C C30U U54C, with no more than 0.5; and A21C G51C, with 0.528; and U3C C61G, with 0.604.
For G9C U32A G58C, the yeast fitness was found to be 0.583.
In the case of C4G U7A G10C A20C G67U it was 0.527.
Then A42G G52C, with 0.574; and U19C G67C, with 0.931; and U26G C31U, with 1.02.
U8C C60G: the yeast fitness amounted to 0.705.
Then G23C A43G G58C U64G, with 0.57.
For the variant G9A C33U G56A G67A, the yeast fitness is no more than 0.5.
With C11U C22A C29G C33U, the yeast fitness is 0.519.
With A43C C46U G63C C66U, the yeast fitness turned out to be 0.581.
Then C4U G12C A45C C49U, with no more than 0.5; and A14G C29U C62U A70U, with 0.536; and C11G U19A G25A C49U, with no more than 0.5.
In the case of U8A C34U A65U it was no more than 0.5.
Then G12A G18C A42U G58A G68A, with no more than 0.5; and U3C C34A, with 0.665.
Regarding A20U A43G, the yeast fitness amounted to 0.978.
Turning to C4G A14G, the yeast fitness worked out at 0.78.
Consider U35C G51C C55U, for which the yeast fitness was no more than 0.5.
As for C24U A43U U47G G67A, the yeast fitness was found to be 0.53.
Regarding C4G C11G U26A C60G, the yeast fitness is no more than 0.5.
In the case of U2A G9A A37G A65C it was no more than 0.5; in that of U13C C55U, 0.837; in that of U13A A20G G41A G51C, 0.532.
In the case of G25C U32A A40C it was no more than 0.5; in that of C11U A14C G68A, 0.624.
Then C5G A20U G51C, with no more than 0.5; and U3G G50A C62U, with 1.04.
For A15C C30A A40G C49G U54A C55A A65G A70U, the yeast fitness is no more than 0.5.
Regarding U7C U59G C60A G68U, the yeast fitness was no more than 0.5.
In the case of C22U C24G C34U A37G G44A it was no more than 0.5.
In the case of A43U it was 0.988; in that of A37G A43C, 0.89.
As to C11U A14G C31A A42G, the yeast fitness is no more than 0.5.
In the case of C5U A15U G51C C61G C62G it was 0.776; in that of U16C A20G, 0.976.
In the case of A45U G48A G56A it was 0.975.
Then C11A G18C C27G, with 0.64; and C11U C55G G67A, with no more than 0.5.
Consider G18A G51C G63A, for which the yeast fitness is no more than 0.5.
In the case of C49U A70U it was 1; in that of A42C A43G G63A, 0.599.
As for U13A U28C G56A, the yeast fitness was found to be 0.805.
In the case of U16G C24U C29G U35C G50A C62A it was no more than 0.5.
Then U19C A20C A21U G56A A69C, with no more than 0.5; and C5U A15U C30G C33G A40G A42G A43U U54G, with no more than 0.5.
Then C33G G44C, with 0.735.
C22A G23A C33U C34G C60A: the yeast fitness is no more than 0.5.
For U13C A36G C62U, the yeast fitness was 0.693.
As to C5A A15U G38C G39A A43C C60G A65C, the yeast fitness is no more than 0.5.
In the case of A20C U35G C46U, the yeast fitness is no more than 0.5.
Then C33A G39C A42G C55U A57G, with 0.585; and G6C G12A C27U G39C, with 0.616.
In the case of U8G U53C it was 0.806; in that of C5A G17A G18A G25A C55A, 0.552.
In the case of G6C G23A it was 0.893.
Take G18C G23A G25C A37G A43C C55G C62A G68A: the yeast fitness is no more than 0.5.
Then U3C C60A C66U, with 0.651; and A40C A65U, with 0.817; and U7C A69U, with 0.913.
In the case of C33A U35A U64C G68C, the yeast fitness was no more than 0.5.
In the case of U8C C27U U35A U59C it was no more than 0.5.
Then A15G U26G A65C, with 0.632; and U2C U8C A42C, with 0.676; and U13G U53C U64C, with no more than 0.5.
In the case of U3A U13C C29A U32A A43G G67C it was no more than 0.5; in that of U8G C29G C66A, no more than 0.5.
For A21G A40C A42C C66A, the yeast fitness is no more than 0.5.
In the case of A21U C24U G56A, the yeast fitness is 0.635.
On to G9A A36G, for which the yeast fitness worked out at 1.03.
In the case of G17C C30G U32C C60G G63A A65U C66U it was 0.544; in that of C29A U54A A57U, 0.535; in that of C27A C30A A43C C62G, no more than 0.5.
Then U26C C27G C34U A37U A43G A45G, with no more than 0.5.
Then U2C A40G G68C, with 0.571; and A14G U28C G68A, with no more than 0.5; and U3A C11A C33U A37U G39C, with no more than 0.5.
C49A G51C: the yeast fitness came to 0.589.
For A42C G50C C66U, the yeast fitness worked out at 0.534.
Then C46U C61G A69U, with 0.627; and U2C C24G C46U A70U, with 0.537.
In the case of A15C A20G C29G it was no more than 0.5.
Then U7G A42U U53A, with no more than 0.5; and C5G U19G C31U U32A A45U A70U, with no more than 0.5.
G6A G52C C66U: the yeast fitness stood at 0.584.
With G10U G17A C24A C62U C66U, the yeast fitness is no more than 0.5.
Then C4U A14G C34G G50C G56C, with 0.637.
In the case of A21C A65U, the yeast fitness worked out at 0.697.
C24G C31U G50C: the yeast fitness turned out to be 0.56.
Then G38C A43C, with 1.12; and C4U C55G, with 0.636.
Then U2A G50C, with 0.562; and U3A A20G, with 1.
Then C5U U28A G41A U54C, with no more than 0.5; and C4A A14U A20C U28G U32A, with no more than 0.5; and U3G U19C, with 0.841.
For A42C G51C, the yeast fitness was 0.553.
Then C5A C24U A43C G58A, with no more than 0.5; and G18A A37C, with 0.727.
Then G10C A20U G41U A57U, with no more than 0.5.
Consider U7A G9A U13A G56A, for which the yeast fitness was 0.535.
Turning to A21U C55U G68C, the yeast fitness was no more than 0.5.
U7A G39C: the yeast fitness came to 0.608.
For U2C C30A, the yeast fitness turned out to be 0.89.
In the case of C30G A42C G56A it was no more than 0.5.
As for C4U U47C G52C C61A, the yeast fitness is no more than 0.5.
Turning to C22G G39A A70G, the yeast fitness stood at 0.599.
On to C27A A37G, for which the yeast fitness was 0.737.
Then C5G U8C G56A, with 0.723.
As for U3C U16G A21C G25C A37C A40U, the yeast fitness is no more than 0.5.
Take A14G A70C: the yeast fitness came out at 0.803.
Then U13A A15G C31G G58C, with no more than 0.5.
In the case of G9A U28C A70G it was 0.673; in that of G6A C22U C61U A70G, no more than 0.5.
Then C24A U47A, with 0.619; and U8C C11G G25A C60A C62U G68C, with no more than 0.5; and A15G C62U A70U, with 0.73.
Regarding C5G C27G C30U G51C C55A, the yeast fitness is no more than 0.5.
Consider C11G G25A U35C A36U, for which the yeast fitness was no more than 0.5.
In the case of A20U C61A C62U A65U A69C it was no more than 0.5.
Then C11G A21G C29G A40C U54A, with no more than 0.5.
